Hits are enriched below; roughly 1.9% of the tested compounds scored in any of these assays.
Cneo AK release = Cryptococcus neoformans lysis via adenylate kinase release; hit rate 0.2% among 360,000; lysis activity, % at 15 µM; C. neoformans lysis, adenylate kinase release luminescence, 4 h; normalised: neutral wells 0, clomiphene wells 100;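 active means mean lysis activity across replicates of at least 80%, whatever share of replicates individually reach that level; inactive means mean lysis activity below 80%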
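Material – log-phase Cryptococcus neoformans yeast cells · Input – 5 × 10^6 yeast cells/mL · Medium – fresh YPD growth medium · Doses – single compound concentration per well · Timing – static 4 h at 37 °C with compound, 1 h detection · Detection – adenylate kinase release luminescence · Read-out – signal increase indicating cell lysis · Control set – Clomiphene as positive lysis control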
PGC1a acetyl inh = modulators of PGC1a acetylation; inhibition, % at 15.6 µM; U2OS PGC1a acetylation, AlphaScreen anti-acetyl-lysine; with virally co-expressed GCN5 acetyltransferase; hit rate 0.17% among 350,000;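 active means every replicate shows inhibition of at least 40%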;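 further: 0% = neutral control wells and 100% = positive control wells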
DENV2 CPE = DENV2-induced cell death inhibition; DENV2-infected cells, cytopathic effect rescue, plate reader; AID 651640; CPE inhibition, % at 9.99 µM; hit rate 1.7% among 350,000; in the data active means CPE inhibition above about 20%, passing the limit was not always enough; tested in BHK-21 cells;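 further: 0% = median of neutral control wells and 100% = median of positive control wells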
F508del corr = correctors of CFTR F508del function in bronchial epithelial cells; activity (quench increase), % at 7.58 µM; AID 720511; CFBE cells, YFP halide quenching; stimulated with forskolin plus potentiator P3; % fluorescence drop versus neutral controls; hit rate 0.36% among 350,000;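 active means mean added fluorescence quench of at least 8% versus neutral control, with both replicates also reaching 8%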;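 further: cells transiently co-express mutant CFTR-F508del with the halide-sensitive YFP; corrector assay measuring rescue of mutant channel to the surface after 24 h compound exposure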
FN deposition inh = fibronectin deposition inhibition | AID 743247 | hit rate 0.086% among 350,000 | AH1F fibroblasts, Alexa488-fibronectin deposition fluorescence, overnight | inhibition, % at 12.6 µM;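 active means mean inhibition across replicates of 30% or more, regardless of how many single replicates reach that level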;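 further: positive control wells lacked labelled fibronectin entirely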
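test system = AH1F fibroblasts assembling fluorescent fibronectin matrix | quantity = 10000 AH1F cells per well | buffer or medium = DMEM plus 2% serum, read in PBS | doses = single dose, pinned | incubation = 1 h cell attachment, overnight exposure to compound and label | detection = fluorescence at 485 nm excitation, 525 nm emission | read-out basis = inhibition from reduced deposited-fibronectin fluorescence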
XiGFP reactiv = activators of X-chromosome reactivation in mouse fibroblasts | XiGFP mouse fibroblasts, % GFP-positive cells imaging, 3 d; cells co-treated with 5-aza-dC sensitizer; scaled so ellipticine positive control = 100% | activation, % at 7.58 µM | hit rate 0.055% among 360,000 | AID 743238;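 active means mean normalized replicate activation at least 10% and every replicate at or above 10%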;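 further: 0% = median of on-plate neutral control wells and 100% = ellipticine 6 µM median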
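System: SV40-immortalized XiGFP fibroblast cells, line 68-5-11 / Incubation: 3-day compound exposure, then 15 min fixation at room temperature / Compound: single concentration per compound, delivered by pin transfer / Buffer or medium: DMEM plus 5-aza-dC sensitizer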
Starred values were filed as active, the others as inactive; ? = inconclusive; / = no result shown; ! = not active in a repeat.

SMILES	Cneo AK release	PGC1a acetyl inh	DENV2 CPE	F508del corr	FN deposition inh	XiGFP reactiv
Cc1ccc(SCC(=O)Nc2ccc(-c3nc4ccccc4[nH]3)cc2)cc1	/	-26	38*	-5	-6	0
C[C@@H]1CN([C@@H](C)CO)C(=O)Cc2cc(NC(=O)Nc3cccc4ccccc34)ccc2O[C@@H]1CN(C)Cc1ccc(Cl)c(Cl)c1	3	-5	-9	9.9*	/	0
O=C(N[C@H]1CC[C@H](CCNS(=O)(=O)c2cccc(Cl)c2)O[C@@H]1CO)c1ccccc1	0	1	6	-2	/	0
CCC(=O)N1CC2(CCN(Cc3nccs3)CC2)c2c(n(C)c3cc(OC)ccc23)[C@@H]1CO	/	7	4	1	/	0
COc1ccccc1N1CC(C(=O)Nc2ccc(S(=O)(=O)N3CCCC3)cc2)CC1=O (configuration not stated)	-4	-10	0	9.6*	9	0
Cc1ccc(S(=O)(=O)NCC(=O)OCC(=O)N(Cc2ccccc2)C(C)(C)C)cc1	/	/	93*	0	-5	1
COc1ccccc1-c1ccc([C@@H]2C[C@H]3[C@H](CON3C)CN2C(=O)c2ccc(-c3ccccc3)cc2)cc1	-4	-2	38*	-1	/	0
N#C[C@@H]1[C@@H](c2ccccc2C2=CCCCC2)[C@@H](CO)N1C(=O)CN1CCOCC1	/	-4	30*	3	1	0
CC(C)N(Cc1ccccc1)C(=O)COC(=O)c1cnc(Cl)c(Cl)c1	2	-13	67*	1	1	0
Cc1ccc(C(=O)n2nnc3ccccc32)cc1[N+](=O)[O-]	91*	6	/	/	2	0
C[C@@H]1CN([C@@H](C)CO)C(=O)c2cc(NC(=O)CCCCCC(=O)Nc3ccccc3N)ccc2O[C@H]1CN(C)C(=O)Nc1ccc2c(c1)OCO2	/	10	16	-5	/	0
Fc1ccccc1C1c2[nH]c3ccccc3c2CCN1CCCn1cccn1 (configuration not stated)	/	-23	31*	0	4	0
COc1ccc2c3c(n(C)c2c1)[C@@H](CO)N(C(C)=O)CC31CN(C(=O)C2CCOCC2)C1	/	/	5	0	/	0
C[C@@H]1CN([C@H](C)CO)C(=O)c2cc(NC(=O)Nc3ccc(F)cc3)ccc2O[C@@H](C)CCCCO[C@H]1CN(C)S(=O)(=O)c1cccs1	0	-7	47*!	1	3	0
CCC(=O)N(C)C[C@H]1Oc2cc(C#CCOC)ccc2S(=O)(=O)N([C@H](C)CO)C[C@@H]1C	-2	-10	13	1	0	-1
O=S(=O)(c1ccccc1F)N1CC[C@@H]2[C@H]1c1cc(-c3ccccc3)ccc1N[C@@H]2CO	-8	3	15	0	-2	0
CN1C(=O)c2cc(NC(=O)c3ccccc3)ccc2OC[C@H]2O[C@@H](CC(=O)O)CC[C@H]21	-22	3	3	0	6	0
COc1cccc(C2Oc3ccccc3C3CC(c4cccs4)=NN32)c1 (configuration not stated)	-1	-8	81*	2	4	0
CN(C)C(=O)C(CCN1CCC(O)(c2ccc(Cl)cc2)CC1)(c1ccccc1)c1ccccc1	2	-18	?	11*	3	0
C[C@@H]1CN([C@H](C)CO)S(=O)(=O)c2ccc(C#Cc3ccccc3)cc2O[C@@H]1CN(C)C(=O)CN(C)C	1	-12	40*!	1	-2	0
Cc1ccc2c(c1)N(CCCC(=O)NCc1ccc3c(c1)OCO3)C(=O)CO2	1	-37	92*	5	6	0
CCOC(=O)Cn1c(=NC(=O)c2ccc([N+](=O)[O-])s2)sc2ccccc21	/	/	0	/	15	18*
N#C[C@@H]1[C@H](c2ccccc2)[C@H](CO)N1C(=O)Cc1ccccc1	1	4	74*	1	-8	0
CNC(=O)C[C@H]1CC[C@@H]2[C@@H](COc3ccc(NC(=O)c4cc(F)cc(F)c4)cc3C(=O)N2C)O1	-3	-2	-5	-4	1	0
COc1cc(/C=C2/SC(=Nc3ccc(O)cc3)NC2=O)cc(OC)c1O	/	-6	16	15*	25	0
SMILES	Cneo AK release	PGC1a acetyl inh	DENV2 CPE	F508del corr	FN deposition inh	XiGFP reactiv
CCCC#Cc1cnc2c(c1)C(=O)N([C@@H](C)CO)C[C@H](C)[C@H](CN(C)Cc1ccc(C(=O)O)cc1)O2	0	-2	9	-3	-13	0
C[C@H](CO)N1C[C@H](C)[C@@H](CN(C)C(=O)Nc2cccc3ccccc23)Oc2ccc(NS(=O)(=O)c3cn(C)cn3)cc2C1=O	0	-5	-3	2	2	0
C[C@@H]1CN([C@@H](C)CO)C(=O)c2cc(NC(=O)CCCN(C)C)ccc2O[C@@H](C)CCCCO[C@H]1CN(C)C(=O)CCCN(C)C	/	5	-8	0	-10	0
CC(C)CC#Cc1ccc([C@H]2[C@@H](CO)N3C(=O)CN(S(C)(=O)=O)C[C@@H]23)cc1	/	/	/	/	/	0
COc1cccc2oc3cc(C#CC4(O)CCCCC4)ccc3c(=O)c12	-7	-12	-17	3	2	0
COc1ccc(NC(=O)Nc2ccc3c(c2)C(=O)N([C@@H](C)CO)C[C@@H](C)[C@@H](CN(C)Cc2ccc4c(c2)OCO4)OCCCC[C@@H](C)O3)cc1	0	7	34*	3	/	-1
CCCN1C[C@@H](C)[C@H](OC)CN(C)C(=O)c2ccc(NS(=O)(=O)c3ccccc3)cc2OC[C@@H]1C	-1	6	37*	2	-6	0
O=C1CN(Cc2ccc(F)cc2)C[C@H]2[C@@H](c3ccc(-c4cccnc4)cc3)[C@H](CO)N12	/	-4	24*	-2	/	0
C[C@@H]1CN([C@@H](C)CO)C(=O)c2cc(-c3ccncc3)cnc2O[C@H]1CN(C)C(=O)C1CCC1	/	-5	/	-1	/	-1

Screens (PubChem BioAssay)
